Dynein transport – inhibitors of GR-EGFP nuclear translocation, primary screen, dynein cargo transport inhibitor project, imaging, high-content, 3617.4 mouse cells | test concentration mostly 20 µM; stimulated with dexamethasone, 1 µM; hits give low values | z-score, hits read low | 220,000 tested, 0.47% active | AID 1381, 2008;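 active = plate z-score of nuclear minus cytoplasmic receptor signal below a set negative limit, without overly bright fluorescence or cell loss, cut at about -3.5 in these data, passing the limit was not always enough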;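 note: z-score of nuclear minus cytoplasmic ring GR-EGFP intensity difference per well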
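Buffer or medium: tet-free, stripped-serum medium; Also added: dexamethasone, 1.0 µM final; Technique: high-content fluorescence imaging after fixation; Times: 48 h induction, 1 h compound, 30 min dex at 37 °C; Read-out: per-cell GR-EGFP intensity, nucleus versus surrounding cytoplasmic ring, well-averaged.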
Autophagy HCS – autophagy modulators in MEF cells, primary screen, imaging, high-content, MEF GFP-LC3; MEF GFP-LC3 puncta imaging; test concentration mostly 10 µM; calls only at 10 µM (by protocol); 190,000 tested, 0.98% active; AID 463193, 2010;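 active = percentage of spot-positive cells more than 3 SD above its plate mean, without a fluorescence outlier flag or 80% toxicity; inconclusive = no clear call, values can overlap the other calls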
ROMK mod – ROMK potassium channel modulators, primary screen, cell-based, thallium flux, MLSMR library; ATP-sensitive inward rectifier potassium channel 1 (Homo sapiens), P48048; Tet-inducible ROMK, thallium flux fluorescence; actives lie on both sides; B-score at 10 µM; 130,000 tested, 2% active; AID 1918, 2009;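 active = signal ratio slope over the read window, or its plate-corrected B-score, at least 3 SD from the plate mean, either direction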;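 note: B-score of the F/F0 ratio slope over 7 to 12 s after thallium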
DTT redox prof – compounds producing H2O2 with reducing agent – biochemical, NIH compound library profiling, artefact control for MLSCN library redox annotation, primary screen. DTT-dependent redox cycling H2O2, phenol red/HRP absorbance; 100% = 100 µM peroxide control, 0% = buffer. activation, % at 10 µM. 200,000 tested, 0.03% active;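 active = activation of at least 50% relative to the plate's high and low controls in the primary single-dose screen; inactive = activation below 50%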;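 note: compound incubated with DTT at 0.8 mM final as the reducing agent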
KCC2 mod – KCC2 cotransporter modulators, thallium flux, primary screen, cell-based, HEK293 KCC2, FluoZin-2 fluorescence, MLSMR. AID 1456, 2008. KCC2 cells, thallium flux FluoZin-2 fluorescence. B-score of Tl+ flux slope (higher = more flux/activation; lower = inhibition) at 10 µM. 190,000 tested, 2.2% active;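 active = thallium flux slope and its plate-corrected score both differing from the plate sample mean at a set confidence after two filtering rounds, in either direction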;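 note: slope of fluorescence scaled to starting intensity during 10 to 20 s after thallium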
ROMK hit retest – ROMK channel modulator hit retest, confirmation, cell-based, thallium flux, duplicate, resupplied hits | fluorescence ratio; hits give low values | normalized thallium flux (F/F0 slope) at 10 µM | 3,000 tested, 54% active | shares compounds with ROMK mod;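 active = Flux at 10 µM at least 3 SD below or above vehicle control mean in one or both replicates; inconclusive = no clear call, values can overlap the other calls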
Each line names hits and unclear results; the compound was inactive in the other large screens (follow-up assays come after a bar, where shown). Only some compounds are listed: those with a hit (about 4.1% of all), similar ones and a draw of the others.

CCNC(=O)NC(=O)COC(=O)CCc1nc(=O)c2ccccc2n1C	none
CC(C)/C=N\NC(=O)CCCCC(=O)N/N=C/C(C)C	none (no result: ROMK mod) | ROMK hit retest inactive
COc1ccc(OC)c(C2=NOC(C(=O)NCc3ccco3)C2)c1 (stereo unspecified)	ROMK mod 3.47 | ROMK hit retest inactive
O=C(O)C1CCCCC1C(=O)NCCc1ccncc1 (stereo unspecified)	ROMK mod 2.41 | ROMK hit retest inactive
COc1ccc(OC)c2c(C)cc(C)nc12	none
O=C(Nc1cccc([N+](=O)[O-])c1)Nc1ccc2c(c1)OCCO2	none
O=C(c1ccccc1)c1c[nH]c(C(=O)NNc2cccc(Cl)n2)c1	ROMK mod 2.02 | ROMK hit retest inactive
CC(=O)Nc1ccc(S(=O)(=O)NCCC(=O)NCCc2ccc(F)cc2)cc1	none (no result: ROMK mod) | ROMK hit retest inactive
O=C(/C=C\c1cccs1)c1c(O)ccc2ccc(=O)oc12	ROMK mod -5 | ROMK hit retest 0.05
Cc1ccc(NC(=O)/C=N/OCC(=O)NCc2ccccc2Cl)cc1	none (no result: Autophagy HCS, DTT redox prof)
COc1ccc(C(=O)C(CCC(CNC(C)(C)C)C(=O)c2ccc(OC)cc2)CNC(C)(C)C)cc1 (stereo unspecified)	none (no result: ROMK mod) | ROMK hit retest 0.066
Cc1ccc2[nH]c3c(NCCCN4CCCC4=O)ncnc3c2c1	none
Nc1nn(-c2ccccc2)c(N)c1N=Nc1ccccc1	ROMK mod 3.13 | ROMK hit retest inactive
Cc1cccc(NC(=S)N(CCN(C)C)Cc2cc3cccc(C)c3[nH]c2=O)c1	none
CCC1Oc2ccc(C)cc2N(CC(=O)N(Cc2ccc(C)o2)C2CC(C)(C)NC(C)(C)C2)C1=O (stereo unspecified)	ROMK mod -6.94 | ROMK hit retest 0.0594
C=CCn1c(SCc2csc(C)n2)nc2sc3c(c2c1=O)CCCC3	none (no result: KCC2 mod)
CCc1ccc(C(=O)N2CCC(c3nc4ccccc4s3)CC2)cc1	none (no result: ROMK mod)
CC(C(=O)c1ccc(-c2ccccc2)cc1)[n+]1cccc(NC(=O)c2ccccc2)c1 (stereo unspecified)	ROMK mod -4.9 (no result: Autophagy HCS, DTT redox prof) | ROMK hit retest 0.0571
Cc1cc(C(=O)CSc2nnnn2-c2ccc(O)cc2)c(C)n1Cc1ccc2c(c1)OCO2	none (no result: ROMK mod) | ROMK hit retest inconclusive
O=C(Cc1cccs1)NNC(=S)NCc1ccco1	ROMK mod -9.36 (no result: KCC2 mod) | ROMK hit retest inactive
O=C(c1ccco1)N1CCN(C(=O)N2c3ccccc3Sc3ccccc32)CC1	Autophagy HCS active, ROMK mod -3.04 | ROMK hit retest inactive
COC(=O)CC1C(=O)NCCN1C(=O)CSc1nc2ccc([N+](=O)[O-])cc2s1 (stereo unspecified)	none
CCC(=O)Nc1cc(SCCO)cc([N+](=O)[O-])c1	none (no result: ROMK mod)
Cc1cc(C)n2nc(C(=O)NCCc3ccccc3)nc2n1	none
Cc1ccc(CNC(=O)Cn2ccc3ccccc3c2=O)o1	none (no result: ROMK mod) | ROMK hit retest inactive
Cc1nn(Cc2c(F)c(F)c(F)c(F)c2F)c(C)c1NC(=O)c1ccc(COc2ccccc2Cl)cc1	none (no result: ROMK mod)
Cc1onc(-c2ccccc2)c1C(=O)NC(=S)NNC(=O)c1ccncc1	none (no result: ROMK mod)
COC(=O)c1cc(NC(=O)c2cccc(C(F)(F)F)c2)c(=O)oc1C	none
CC(C)NC(=O)CN1CCN(C(=O)CCl)CC1	none
C=CCNC(=O)/C(C#N)=C/c1ccc(SC)cc1	ROMK mod -4.5 | ROMK hit retest 0.053
Cc1ccc(S(=O)(=O)CC(=O)c2ccc([N+](=O)[O-])cc2)cc1	none (no result: Autophagy HCS, ROMK mod, DTT redox prof) | ROMK hit retest inactive
Cc1[nH][nH]c(=O)c1C(c1ccc(O)c([N+](=O)[O-])c1)c1c(C)[nH][nH]c1=O	none (no result: ROMK mod) | ROMK hit retest inactive
O=C(Nc1ccccc1Cl)c1csc(-c2cccnc2)n1	ROMK mod 5.18 (no result: Autophagy HCS, DTT redox prof) | ROMK hit retest 0.101
CCCN(CCC)S(=O)(=O)c1ccc(Cl)c(OC)c1	ROMK mod -16 | ROMK hit retest inconclusive
Clc1ccc(OCCCNCc2ccccc2)c(Br)c1	ROMK mod -2.95 | ROMK hit retest 0.0635
O=C(NCc1ccco1)C1CC(c2ccccc2O)=NO1 (stereo unspecified)	ROMK mod 3.59 | ROMK hit retest inactive
CCCCn1nc(C(=O)Nc2cc(S(=O)(=O)N(C)C)ccc2C)c2ccccc2c1=O	none (no result: Autophagy HCS, ROMK mod, DTT redox prof)
Clc1ncnc2scc(-c3ccccc3)c12	none (no result: ROMK mod)
Oc1c(Cl)cc(Cl)cc1C1Nc2ccccc2-n2cccc21 (stereo unspecified)	none (no result: Autophagy HCS, ROMK mod, DTT redox prof)
O=C(O)[C@H]1CCCC[C@H]1C(=O)NCCc1ccccc1	none (no result: KCC2 mod)
Cc1c(NC(=O)/C(C#N)=C/C2CC=CCC2)c(=O)n(-c2ccccc2)n1C (stereo unspecified)	ROMK mod -4.97 | ROMK hit retest 0.0431
O=c1c2ccccc2c(C=NCc2ccccn2)c(O)n1-c1ccccc1	none (no result: ROMK mod) | ROMK hit retest inactive
O=C(Nc1ccc(Cl)cc1)N1CCCN(Cc2ccc(F)cc2)C1	ROMK mod -2.74 | ROMK hit retest 0.0565
CCN(CC)c1ccc(NC(=O)c2ccco2)cc1	none (no result: ROMK mod)
Cc1cccn2c(=O)c(C=O)c(N3CCCCCC3)nc12	ROMK mod 2.13 | ROMK hit retest inactive
O=C(CC(c1ccccc1)c1ccccc1)Nc1ccncc1	none (no result: Autophagy HCS, ROMK mod, DTT redox prof) | ROMK hit retest inactive
Cc1ccc2c(CN3CCOCC3)cc(=O)oc2c1	none (no result: Autophagy HCS, ROMK mod, DTT redox prof)
O=C(Nc1nc(-c2cc(F)ccc2F)cs1)C1=NN(c2ccccc2)C(=O)CC1	none
O=C(Nc1cccnc1)c1cc(-c2ccc(Br)cc2)on1	none (no result: Autophagy HCS, ROMK mod)
Cc1sc2ncnc(SCc3ccc(C(=O)O)cc3)c2c1C	none
O=C(c1cc2ccccc2oc1=O)N(Cc1cccc(Br)c1)C1CCS(=O)(=O)C1 (stereo unspecified)	none (no result: Autophagy HCS, ROMK mod, DTT redox prof)
CCCCN(C(=S)SC)C1CCS(=O)(=O)C1 (stereo unspecified)	none (no result: Autophagy HCS, ROMK mod, DTT redox prof)
OC(COc1ccc2cc(Br)ccc2c1)CN1CCCC1 (stereo unspecified)	none (no result: ROMK mod, KCC2 mod) | ROMK hit retest 0.0644
CCOC(=O)c1c(C)n(C)c2ccc(OC)c(NC(=O)CN3CCCCC3)c12	ROMK mod -4.08 | ROMK hit retest 0.0562
COc1ccc(CNC(=O)C(C#N)c2nc3ccccc3nc2N2CCN(C)CC2)cc1 (stereo unspecified)	none (no result: KCC2 mod)
CCCCn1c(CN2C(=O)c3ccccc3C2=O)nc2ccccc2c1=O	none (no result: ROMK mod)
c1ccc2c(c1)CCN(C1=Nc3cccc4cccc1c34)C2	ROMK mod -2.03 | ROMK hit retest 0.0539
COc1cc([N+](=O)[O-])ccc1N1C(=O)C2C3C=CC(C4CC34)C2C1=O (stereo unspecified)	none
Cc1c(N2C(=O)/C(=C\C3CC=CCC3)SC2=S)c(=O)n(-c2ccccc2)n1C (stereo unspecified)	ROMK mod -6.55 | ROMK hit retest 0.0378

High-throughput results (PubChem BioAssay)
